Source: ChEMBL document CHEMBL1154667, “Synthesis of 3beta, 7alpha, 11alpha-trihydroxy-pregn-21-benzylidene-5-en-20-one derivatives and their cytotoxic activities” (2009)

Test: Cytotoxicity against human EC109 cells at 50 ug/ml after 48 hrs by MTT assay
Format: functional
Conditions: ECa-109, 48 h
Procedure, shortened: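 EC109 cells grown in RPMI-1640 with 10% fetal calf serum, penicillin and streptomycin at 37 °C in 5% CO2. Seeded at 7000 cells/well; compound diluted in medium added next day for 48 h. MTT (0.5 mg/mL in PBS) then added for a further 4 h, formazan dissolved in DMSO, absorbance read at 570 nm.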
`CC(=O)[C@H]1CC[C@H]2[C@@H]3CC=C4C[C@@H](O)CC[C@]4(C)[C@H]3CC[C@]12C` [PREGNENOLONE] gave an inhibition at 50 µg/mL of 13.6%. `C[C@]12C[C@@H](O)[C@H]3[C@@H]([C@H](O)C=C4C[C@@H](O)CC[C@@]43C)[C@@H]1CC[C@@H]2C(=O)/C=C/c1ccccc1` gave an inhibition at 50 µg/mL of 59.8%. For `CC(=O)[C@H]1CC[C@H]2[C@H]3[C@H]([C@H](O)C[C@]12C)[C@@]1(C)CC[C@H](O)CC1=C[C@H]3O`, the inhibition at 50 µg/mL was 21.7%. In the case of `C[C@]12C[C@@H](O)[C@H]3[C@@H]([C@H](O)C=C4C[C@@H](O)CC[C@@]43C)[C@@H]1CC[C@@H]2C(=O)/C=C/c1ccc(F)cc1`, the inhibition at 50 µg/mL is reported as 76.8%. Work on `CN(C)c1ccc(/C=C/C(=O)[C@H]2CC[C@H]3[C@H]4[C@H]([C@H](O)C[C@]23C)[C@@]2(C)CC[C@H](O)CC2=C[C@H]4O)cc1` yielded an inhibition at 50 µg/mL of 39%. With `COc1ccc(/C=C/C(=O)[C@H]2CC[C@H]3[C@H]4[C@H]([C@H](O)C[C@]23C)[C@@]2(C)CC[C@H](O)CC2=C[C@H]4O)cc1` the inhibition at 50 µg/mL was 55.3%. With `C[C@]12C[C@@H](O)[C@H]3[C@@H]([C@H](O)C=C4C[C@@H](O)CC[C@@]43C)[C@@H]1CC[C@@H]2C(=O)/C=C/c1ccc(O)cc1` the inhibition at 50 µg/mL was 45.7%. In the case of `COc1cc(OC)c(/C=C/C(=O)[C@H]2CC[C@H]3[C@H]4[C@H]([C@H](O)C[C@]23C)[C@@]2(C)CC[C@H](O)CC2=C[C@H]4O)c(OC)c1`, the inhibition at 50 µg/mL is reported as 35.3%. `C=C1C(=O)[C@]23[C@H](O)[C@H]1CC[C@H]2[C@@]12CO[C@]3(O)[C@@H](O)[C@@H]1C(C)(C)CC[C@@H]2O` [ORIDONIN] gave an inhibition at 50 µg/mL of 94.7%. For `C[C@]12C[C@@H](O)[C@H]3[C@@H]([C@H](O)C=C4C[C@@H](O)CC[C@@]43C)[C@@H]1CC[C@@H]2C(=O)/C=C/c1ccc(Cl)cc1`, the inhibition at 50 µg/mL was 80.2%. For `C[C@]12C[C@@H](O)[C@H]3[C@@H]([C@H](O)C=C4C[C@@H](O)CC[C@@]43C)[C@@H]1CC[C@@H]2C(=O)/C=C/c1cccc([N+](=O)[O-])c1`, the inhibition at 50 µg/mL was 72.4%. For `COc1ccccc1/C=C/C(=O)[C@H]1CC[C@H]2[C@H]3[C@H]([C@H](O)C[C@]12C)[C@@]1(C)CC[C@H](O)CC1=C[C@H]3O`, the inhibition at 50 µg/mL was 47.4%. For `C[C@]12C[C@@H](O)[C@H]3[C@@H]([C@H](O)C=C4C[C@@H](O)CC[C@@]43C)[C@@H]1CC[C@@H]2C(=O)/C=C/c1cccc(Cl)c1`, the inhibition at 50 µg/mL was 76.4%. With `C[C@]12C[C@@H](O)[C@H]3[C@@H]([C@H](O)C=C4C[C@@H](O)CC[C@@]43C)[C@@H]1CC[C@@H]2C(=O)/C=C/c1ccc(N)cc1` the inhibition at 50 µg/mL was 50.2%.
